In ChEMBL document CHEMBL2203081 (Bioorg Med Chem Lett, 2012):

How the values were obtained:
[1] = target: Serine/threonine-protein kinase tousled-like 1 (Homo sapiens) (UniProt Q9UKI8); experiment: Inhibition of TLK1 assessed as residual activity at 10 uM relative to control
[2] = target: Cyclin-dependent kinase 2 (Homo sapiens) (UniProt P24941); experiment: Inhibition of CDK2 assessed as residual activity at 10 uM relative to control
[3] = target: Serine/threonine-protein kinase pim-1 (Homo sapiens) (UniProt P11309); experiment: Inhibition of PIM1 assessed as residual activity at 1 uM
Chain of Serine/threonine-protein kinase pim-1 (Homo sapiens) (P11309 whole entry, looked up): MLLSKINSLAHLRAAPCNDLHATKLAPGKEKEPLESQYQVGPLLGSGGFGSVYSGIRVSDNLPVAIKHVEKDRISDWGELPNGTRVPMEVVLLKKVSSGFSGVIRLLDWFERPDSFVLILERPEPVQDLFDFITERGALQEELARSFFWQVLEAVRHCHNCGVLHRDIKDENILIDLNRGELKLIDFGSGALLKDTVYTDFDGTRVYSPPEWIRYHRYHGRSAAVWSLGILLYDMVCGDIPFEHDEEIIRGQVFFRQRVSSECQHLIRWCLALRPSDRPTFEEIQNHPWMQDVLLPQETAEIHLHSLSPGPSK

[4] = target: STE20/SPS1-related proline-alanine-rich protein kinase (Homo sapiens) (UniProt Q9UEW8); experiment: Inhibition of STK39 assessed as residual activity at 10 uM relative to control
[5] = target: Fibroblast growth factor receptor 1 (Homo sapiens) (UniProt P11362); experiment: Inhibition of FGF-R1 assessed as residual activity at 1 uM
Outline: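 Radioactivity-based enzymatic activity assay of the named kinase, run as part of a 131-kinase specificity panel at the National Centre for Protein Kinase Profiling (Dundee). Residual activity was read at the stated single inhibitor concentration.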

[6] = target: Microtubule-associated serine/threonine-protein kinase 1 (Homo sapiens) (UniProt Q9Y2H9); experiment: Inhibition of MAST1 assessed as residual activity at 10 uM relative to control
Chain of Microtubule-associated serine/threonine-protein kinase 1 (Homo sapiens) (Q9Y2H9 whole entry, looked up): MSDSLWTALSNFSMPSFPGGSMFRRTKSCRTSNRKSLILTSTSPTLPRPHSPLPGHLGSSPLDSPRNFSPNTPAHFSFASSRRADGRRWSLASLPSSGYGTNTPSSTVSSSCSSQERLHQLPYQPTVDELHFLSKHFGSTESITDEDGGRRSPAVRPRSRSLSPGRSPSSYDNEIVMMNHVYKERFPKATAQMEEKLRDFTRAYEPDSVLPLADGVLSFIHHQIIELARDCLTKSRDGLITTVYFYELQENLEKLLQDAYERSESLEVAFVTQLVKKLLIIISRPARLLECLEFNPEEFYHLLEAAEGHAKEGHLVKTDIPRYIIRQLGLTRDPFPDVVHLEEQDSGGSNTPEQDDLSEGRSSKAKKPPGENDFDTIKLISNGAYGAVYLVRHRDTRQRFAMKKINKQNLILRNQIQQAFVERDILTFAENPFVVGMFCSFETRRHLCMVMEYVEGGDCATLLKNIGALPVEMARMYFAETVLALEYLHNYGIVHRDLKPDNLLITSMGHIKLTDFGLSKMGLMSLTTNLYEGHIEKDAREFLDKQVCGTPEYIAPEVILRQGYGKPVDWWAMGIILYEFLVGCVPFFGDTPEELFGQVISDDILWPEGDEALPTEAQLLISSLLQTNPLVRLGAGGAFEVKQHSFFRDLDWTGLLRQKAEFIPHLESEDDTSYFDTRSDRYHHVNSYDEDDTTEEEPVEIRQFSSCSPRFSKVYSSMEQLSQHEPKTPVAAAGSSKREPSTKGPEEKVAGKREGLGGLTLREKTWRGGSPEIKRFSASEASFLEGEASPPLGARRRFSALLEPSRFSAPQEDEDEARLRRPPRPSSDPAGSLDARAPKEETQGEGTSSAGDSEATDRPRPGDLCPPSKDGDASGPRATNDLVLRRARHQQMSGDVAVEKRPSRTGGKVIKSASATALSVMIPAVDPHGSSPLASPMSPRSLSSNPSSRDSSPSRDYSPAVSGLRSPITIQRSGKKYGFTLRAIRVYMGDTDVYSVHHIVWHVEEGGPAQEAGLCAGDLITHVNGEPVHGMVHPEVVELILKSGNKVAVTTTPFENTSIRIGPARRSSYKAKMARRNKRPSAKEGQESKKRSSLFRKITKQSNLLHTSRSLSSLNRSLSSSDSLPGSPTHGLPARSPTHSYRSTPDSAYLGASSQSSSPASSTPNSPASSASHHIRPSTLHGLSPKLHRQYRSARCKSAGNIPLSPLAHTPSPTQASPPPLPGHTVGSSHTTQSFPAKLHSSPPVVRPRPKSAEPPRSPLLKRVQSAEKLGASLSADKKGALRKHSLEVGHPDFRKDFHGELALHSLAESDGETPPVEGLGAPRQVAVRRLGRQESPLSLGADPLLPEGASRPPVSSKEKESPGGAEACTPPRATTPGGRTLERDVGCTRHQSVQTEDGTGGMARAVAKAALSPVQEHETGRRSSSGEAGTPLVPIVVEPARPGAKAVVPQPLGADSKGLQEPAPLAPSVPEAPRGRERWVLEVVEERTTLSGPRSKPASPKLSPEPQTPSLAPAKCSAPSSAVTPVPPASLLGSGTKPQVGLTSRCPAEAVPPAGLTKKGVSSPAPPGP

[7] = target: Mitogen-activated protein kinase kinase kinase kinase 3 (Homo sapiens) (UniProt Q8IVH8); experiment: Inhibition of MAP4K3 assessed as residual activity at 10 uM relative to control
[8] = target: Serine/threonine-protein kinase LATS2 (Homo sapiens) (UniProt Q9NRM7); experiment: Inhibition of LATS2 assessed as residual activity at 10 uM relative to control
Chain of Serine/threonine-protein kinase LATS2 (Homo sapiens) (Q9NRM7 whole entry): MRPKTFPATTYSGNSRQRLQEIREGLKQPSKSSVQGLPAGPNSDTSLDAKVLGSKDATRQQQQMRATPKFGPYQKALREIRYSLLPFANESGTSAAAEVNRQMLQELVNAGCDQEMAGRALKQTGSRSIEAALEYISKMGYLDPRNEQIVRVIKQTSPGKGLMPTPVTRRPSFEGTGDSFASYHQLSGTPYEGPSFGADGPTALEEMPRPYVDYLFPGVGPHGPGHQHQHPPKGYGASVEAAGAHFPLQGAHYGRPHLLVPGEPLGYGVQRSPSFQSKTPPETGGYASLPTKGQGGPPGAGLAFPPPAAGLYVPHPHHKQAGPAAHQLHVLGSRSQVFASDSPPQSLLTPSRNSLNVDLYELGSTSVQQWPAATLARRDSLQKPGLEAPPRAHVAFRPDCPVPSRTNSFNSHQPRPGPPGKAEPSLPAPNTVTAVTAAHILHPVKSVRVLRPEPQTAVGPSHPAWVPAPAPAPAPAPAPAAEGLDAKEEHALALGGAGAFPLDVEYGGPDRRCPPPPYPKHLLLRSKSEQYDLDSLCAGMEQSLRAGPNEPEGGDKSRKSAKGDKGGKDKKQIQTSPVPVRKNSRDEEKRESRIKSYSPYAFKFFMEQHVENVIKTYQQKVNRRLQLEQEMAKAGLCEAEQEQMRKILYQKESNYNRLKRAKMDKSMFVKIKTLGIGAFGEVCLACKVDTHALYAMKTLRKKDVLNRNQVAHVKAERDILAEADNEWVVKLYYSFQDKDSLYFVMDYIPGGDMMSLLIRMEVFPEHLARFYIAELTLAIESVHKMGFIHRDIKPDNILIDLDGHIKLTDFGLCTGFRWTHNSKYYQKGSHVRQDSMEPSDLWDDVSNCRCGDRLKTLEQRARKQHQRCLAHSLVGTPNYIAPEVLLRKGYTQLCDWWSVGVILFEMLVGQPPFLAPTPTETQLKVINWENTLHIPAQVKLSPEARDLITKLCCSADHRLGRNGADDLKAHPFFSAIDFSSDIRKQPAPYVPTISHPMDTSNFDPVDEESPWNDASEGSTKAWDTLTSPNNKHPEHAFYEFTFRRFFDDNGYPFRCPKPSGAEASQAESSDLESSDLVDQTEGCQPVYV

[9] = test system: Mast/stem cell growth factor receptor Kit (Homo sapiens), P10721 [V559D,T670I]; experiment: Inhibition of KIT V559D,T670I mutant assessed as residual activity at 10 uM relative to control
[10] = target: Serine/threonine-protein kinase RIO2 (Homo sapiens) (UniProt Q9BVS4); experiment: Inhibition of RIOK2 assessed as residual activity at 10 uM relative to control
Chain of Serine/threonine-protein kinase RIO2 (Homo sapiens) (Q9BVS4 whole entry, looked up): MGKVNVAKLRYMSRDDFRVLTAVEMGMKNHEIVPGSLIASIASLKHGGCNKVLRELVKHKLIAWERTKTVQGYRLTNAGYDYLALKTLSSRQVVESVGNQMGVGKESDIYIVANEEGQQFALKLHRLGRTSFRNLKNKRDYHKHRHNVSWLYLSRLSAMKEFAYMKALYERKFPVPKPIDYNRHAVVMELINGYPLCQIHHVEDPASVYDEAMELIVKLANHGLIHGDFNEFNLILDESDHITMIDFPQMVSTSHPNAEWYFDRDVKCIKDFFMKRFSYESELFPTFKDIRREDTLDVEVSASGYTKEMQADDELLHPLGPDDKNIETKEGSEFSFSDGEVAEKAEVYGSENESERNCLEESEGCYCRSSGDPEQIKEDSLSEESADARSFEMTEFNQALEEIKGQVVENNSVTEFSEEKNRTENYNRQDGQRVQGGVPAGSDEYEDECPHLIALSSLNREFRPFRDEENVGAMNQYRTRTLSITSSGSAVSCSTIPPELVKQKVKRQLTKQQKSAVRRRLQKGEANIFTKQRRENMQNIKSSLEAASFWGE

[11] = target: T1, NUAK family SNF1-like kinase 1 (Homo sapiens) (UniProt O60285); experiment: Inhibition of ARK5 assessed as residual activity at 10 uM relative to control
T1 sequence (whole entry): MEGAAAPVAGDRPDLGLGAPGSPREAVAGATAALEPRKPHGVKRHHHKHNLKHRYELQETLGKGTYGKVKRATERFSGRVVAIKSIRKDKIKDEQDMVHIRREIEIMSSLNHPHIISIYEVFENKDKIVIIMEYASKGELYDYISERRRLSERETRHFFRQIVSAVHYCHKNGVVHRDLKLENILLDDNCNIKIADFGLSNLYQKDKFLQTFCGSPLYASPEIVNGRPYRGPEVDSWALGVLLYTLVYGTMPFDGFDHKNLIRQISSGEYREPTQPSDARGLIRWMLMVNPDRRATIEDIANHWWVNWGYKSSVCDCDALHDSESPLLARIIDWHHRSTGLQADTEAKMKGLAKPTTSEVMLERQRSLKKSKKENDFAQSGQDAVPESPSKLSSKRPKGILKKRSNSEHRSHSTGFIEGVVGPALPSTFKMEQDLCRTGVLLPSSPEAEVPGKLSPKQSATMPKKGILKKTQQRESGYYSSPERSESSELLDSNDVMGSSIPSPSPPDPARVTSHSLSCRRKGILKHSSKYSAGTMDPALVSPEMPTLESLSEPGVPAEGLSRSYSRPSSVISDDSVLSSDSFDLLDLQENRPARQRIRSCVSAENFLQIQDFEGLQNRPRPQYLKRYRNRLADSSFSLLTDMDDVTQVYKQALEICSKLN

[12] = target: Serine/threonine-protein kinase N2 (Homo sapiens) (UniProt Q16513); experiment: Inhibition of PKN2 assessed as residual activity at 10 uM relative to control
Chain of Serine/threonine-protein kinase N2 (Homo sapiens) (Q16513 whole entry, looked up): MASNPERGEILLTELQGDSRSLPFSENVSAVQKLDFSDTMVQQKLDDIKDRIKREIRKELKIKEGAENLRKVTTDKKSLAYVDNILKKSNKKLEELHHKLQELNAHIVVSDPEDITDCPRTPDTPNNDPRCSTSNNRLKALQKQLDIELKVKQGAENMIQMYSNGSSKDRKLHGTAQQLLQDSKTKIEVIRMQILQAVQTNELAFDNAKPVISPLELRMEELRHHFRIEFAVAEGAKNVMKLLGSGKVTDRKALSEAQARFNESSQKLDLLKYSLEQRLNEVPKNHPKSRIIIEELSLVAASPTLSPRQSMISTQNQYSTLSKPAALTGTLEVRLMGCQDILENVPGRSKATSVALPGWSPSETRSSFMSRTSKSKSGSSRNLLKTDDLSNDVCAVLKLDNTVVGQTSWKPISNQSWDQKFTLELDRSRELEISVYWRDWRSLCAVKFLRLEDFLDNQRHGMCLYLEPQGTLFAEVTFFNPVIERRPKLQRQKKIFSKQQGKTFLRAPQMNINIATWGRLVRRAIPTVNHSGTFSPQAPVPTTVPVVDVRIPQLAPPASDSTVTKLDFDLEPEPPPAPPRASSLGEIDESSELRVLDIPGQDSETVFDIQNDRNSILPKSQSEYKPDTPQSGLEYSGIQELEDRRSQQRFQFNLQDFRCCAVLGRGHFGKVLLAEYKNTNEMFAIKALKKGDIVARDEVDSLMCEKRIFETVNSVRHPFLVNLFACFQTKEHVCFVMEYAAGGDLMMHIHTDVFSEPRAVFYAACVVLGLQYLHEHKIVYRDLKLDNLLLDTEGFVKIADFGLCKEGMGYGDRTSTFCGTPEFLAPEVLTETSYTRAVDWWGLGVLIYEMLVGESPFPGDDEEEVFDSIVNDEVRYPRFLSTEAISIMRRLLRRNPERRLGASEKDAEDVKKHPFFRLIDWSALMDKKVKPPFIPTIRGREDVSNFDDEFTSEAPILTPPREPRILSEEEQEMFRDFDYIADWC

[13] = test system: Tyrosine-protein kinase ABL1 (Homo sapiens), P00519 [F317I]; experiment: Inhibition of phosphorylated ABL1 F317I mutant assessed as residual activity at 10 uM relative to control
[14] = test system: Brain; experiment: AUClast in Swiss albino mouse brain at 1 mg/kg, iv; type: ADME, organism-based; set-up: dose 1 mg/kg, route intravenous, time 0 - last; conditions: in vivo
Outline: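 Male Swiss Albino mice, single dose given intravenously (1 mg/kg) or orally (10 mg/kg). Drug measured in plasma and brain, with AUClast taken for each. The brain/plasma ratio is based on AUClast, and oral bioavailability is derived from the IV and PO plasma data.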

[15] = target: Serine/threonine-protein kinase N2 (Homo sapiens) (UniProt Q16513); experiment: Inhibition of PRK2 assessed as residual activity at 10 uM
[16] = target: T1, NUAK family SNF1-like kinase 1 (Homo sapiens); experiment: Inhibition of NUAK1 assessed as residual activity at 10 uM
[17] = test system: Receptor-type tyrosine-protein kinase FLT3 (Homo sapiens), P36888 [N841I]; experiment: Inhibition of FLT3 N841I mutant assessed as residual activity at 10 uM relative to control
[18] = target: Cyclin-dependent kinase 2/cyclin A (Homo sapiens) (UniProt P24941+P20248+P78396); experiment: Inhibition of CDK2-Cyclin A assessed as residual activity at 10 uM; type: protein-complex assay
[19] = target: T2, Mitogen-activated protein kinase kinase kinase 7 (Homo sapiens) (UniProt O43318); experiment: Inhibition of TAK1 assessed as residual activity at 1 uM
T2 sequence (whole entry): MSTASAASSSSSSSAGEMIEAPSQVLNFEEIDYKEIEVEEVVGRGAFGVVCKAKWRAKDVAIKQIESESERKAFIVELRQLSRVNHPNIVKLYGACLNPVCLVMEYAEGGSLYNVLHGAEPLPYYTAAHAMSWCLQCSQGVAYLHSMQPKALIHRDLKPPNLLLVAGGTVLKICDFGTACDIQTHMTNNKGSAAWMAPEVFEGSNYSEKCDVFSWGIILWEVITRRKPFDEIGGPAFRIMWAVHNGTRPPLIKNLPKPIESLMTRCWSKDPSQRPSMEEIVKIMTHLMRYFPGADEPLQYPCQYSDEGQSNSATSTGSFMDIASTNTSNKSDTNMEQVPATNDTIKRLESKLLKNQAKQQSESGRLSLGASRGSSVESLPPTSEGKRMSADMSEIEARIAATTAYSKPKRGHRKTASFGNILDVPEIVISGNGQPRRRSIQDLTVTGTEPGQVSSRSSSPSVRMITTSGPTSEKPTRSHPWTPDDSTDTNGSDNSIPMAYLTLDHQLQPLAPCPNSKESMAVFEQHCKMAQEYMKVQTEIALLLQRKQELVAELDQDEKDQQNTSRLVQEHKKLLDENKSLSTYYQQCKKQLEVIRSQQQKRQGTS

[20] = target: Cyclin-dependent kinase 14 (Homo sapiens) (UniProt O94921); experiment: Inhibition of PFTK1 assessed as residual activity at 10 uM relative to control
Chain of Cyclin-dependent kinase 14 (Homo sapiens) (O94921 whole entry): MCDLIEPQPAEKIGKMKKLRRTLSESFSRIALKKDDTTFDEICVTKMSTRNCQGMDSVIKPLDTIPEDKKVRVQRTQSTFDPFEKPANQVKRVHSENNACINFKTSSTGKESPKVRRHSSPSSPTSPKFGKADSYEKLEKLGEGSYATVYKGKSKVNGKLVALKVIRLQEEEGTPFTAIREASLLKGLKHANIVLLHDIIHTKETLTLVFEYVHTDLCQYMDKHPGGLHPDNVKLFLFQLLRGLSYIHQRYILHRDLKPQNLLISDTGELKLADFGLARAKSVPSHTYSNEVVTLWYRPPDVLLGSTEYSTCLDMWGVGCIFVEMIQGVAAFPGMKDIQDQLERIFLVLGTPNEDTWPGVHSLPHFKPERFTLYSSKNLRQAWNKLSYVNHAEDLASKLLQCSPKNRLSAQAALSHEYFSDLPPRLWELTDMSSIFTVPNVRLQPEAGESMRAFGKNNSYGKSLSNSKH

[21] = target: Myosin light chain kinase family member 4 (Homo sapiens) (UniProt Q86YV6); experiment: Inhibition of MYLK4 assessed as residual activity at 10 uM relative to control
[22] = target: Serine/threonine-protein kinase 24 (Homo sapiens) (UniProt Q9Y6E0); experiment: Inhibition of MST3 assessed as residual activity at 10 uM relative to control

Compound: O=C(Nc1cccnc1)c1cc(-c2ccnc(F)c2)ccc1OCc1ccccc1
- Activity [1]: 66%
- Activity [2]: 53%
- Activity [3]: 102%
- Activity [4]: 63%
- Activity [5]: 110%
- Activity [6]: 35%
- Activity [7]: 60%
- Activity [8]: 32%
- Activity [9]: 52%
- Activity [10]: 41%
- Activity [11]: 50%
- Activity [12]: 20%
- Activity [13]: 38%
- AUClast [14]: 708.7 ng·h/mL
- Activity [15]: 79%
- Activity [16]: 58%
- Activity [17]: 30%
- Activity [18]: 117%
- Activity [19]: 108%
- Activity [20]: 80%
- Activity [21]: 80%
- Activity [22]: 63%
